# Reference: ChEMBL document CHEMBL4257516, “Synthesis and cellular penetration properties of new phosphonium based cationic amphiphilic peptides” (Medchemcomm, 2018)
# Active and inactive are the calls of the source. The rule behind the calls is not given here. Residues, ends and D or L forms follow the SMILES beside them. *: point of attachment. BODIPY(FL) = CC1=CC(C)=[N+]2C1=Cc1ccc(CCC(=O)*)n1[B-]2(F)F; Propyl(3-PMe3+) = C[P+](C)(C)CCC*; CH2CH2P(+)Me3 = C[P+](C)(C)CC*
# Tests used:
# [1] = Drug uptake in membrane containing structure of human MCF7 cells at 20 uM after 3 hrs by DAPI/rhodamine phalloidin staining-based fluorescence microscopic method; type: ADME, cell membranes; details: mcf7, 3 h
# Outline: (§1)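 MCF7 cells incubated with 20 μM BODIPY-Fl-labelled peptides (label coupled at the N-terminus) using a slightly modified literature protocol. Nuclei counterstained with DAPI and actin cytoskeleton with rhodamine phalloidin. Imaged by fluorescence microscopy; green, blue and red channels merged to localise peptide. Free BODIPY ligand served as control for green signal.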
# [2] = Drug uptake in cytoplasm of human MCF7 cells at 20 uM after 3 hrs by DAPI/rhodamine phalloidin staining-based fluorescence microscopic method; type: ADME, subcellular; details: mcf7, 3 h
# Outline: (§2)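 Peptides labelled at the N-terminus with BODIPY-Fl; MCF7 cells incubated with 20 μM labelled peptide by a modified literature protocol. Imaged by fluorescence microscopy with DAPI for nuclei and rhodamine phalloidin for cytoskeleton. Green, blue and red images were merged to localise the peptide. Free BODIPY ligand served as a control for green signal.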
# [3] = Drug uptake in nucleus of human MCF7 cells at 20 uM after 3 hrs by DAPI/rhodamine phalloidin staining-based fluorescence microscopic method; type: ADME, subcellular; details: mcf7, 3 h; outline: as §2
# [4] = tested on: MCF7; test: Binding affinity to actin in human MCF7 cells at 20 uM after 3 hrs by DAPI/rhodamine phalloidin staining-based fluorescence microscopic method; type: cell-based; outline: as §1
# [5] = Drug uptake in golgi apparatus of human MCF7 cells at 20 uM after 3 hrs by DAPI/rhodamine phalloidin staining-based fluorescence microscopic method; type: ADME, subcellular; details: mcf7, 3 h; outline: as §2
# [6] = Cytotoxicity against HEK293 cells assessed as cell viability at 256 uM after 24 hrs by Alamar blue assay relative to control; type: cell-based; details: human, read-out: Activity
# Outline: (§3)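 HEK 293 cells exposed to peptides (TFA salts, C-terminal amide, free N-terminus) at 256 and 512 μM; viability as percent, run in triplicate, reported as mean ± SEM.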
# [7] = Hemolytic activity in horse erythrocytes at 512 uM after 1 hr relative to control; type: ADME, cell-based, Equus caballus, Erythrocyte; details: read-out: Activity
# Outline: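 Horse erythrocytes exposed to peptides (TFA salts, C-terminal amide, free N-terminus) at 512 μM; haemolysis as percent, triplicate determinations, reported as mean ± SEM.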
# [8] = Cytotoxicity against HEK293 cells assessed as cell viability at 512 uM after 24 hrs by Alamar blue assay relative to control; type: cell-based; details: human, read-out: Activity; outline: as §3
# [9] = tested on: Escherichia coli; test: Antibacterial activity against extended-spectrum beta-lactamases producing Escherichia coli clinical strain 64771 after overnight incubation by microbroth dilution assay; type: functional
Compound,Drug uptake [2],Drug uptake [3],Activity [4],also measured
CC[C@H](C)[C@H](NC(=O)[C@H](Cc1c[nH]c2ccccc12)NC(=O)[C@H](CSCC[P+](C)(C)C)NC(=O)[C@H](Cc1c[nH]c2ccccc12)NC(=O)[C@H](Cc1c[nH]c2ccccc12)NC(=O)[C@H](CSCC[P+](C)(C)C)NC(=O)[C@H](CSCC[P+](C)(C)C)NC(=O)CCc1ccc2n1[B-](F)(F)[N+]1=C(C)C=C(C)C1=C2)C(=O)N[C@@H](CSCC[P+](C)(C)C)C(=O)N[C@@H](Cc1c[nH]c2ccccc12)C(N)=O.O=C([O-])C(F)(F)F.O=C([O-])C(F)(F)F.O=C([O-])C(F)(F)F.O=C([O-])C(F)(F)F ({BODIPY(FL)}-C(CH2CH2P(+)Me3)C(CH2CH2P(+)Me3)WWC(CH2CH2P(+)Me3)WIC(CH2CH2P(+)Me3)W-NH2),,,,Drug uptake [1]: Active
CC[C@H](C)[C@H](NC(=O)[C@H](Cc1c[nH]c2ccccc12)NC(=O)[C@H](CSCC[P+](C)(C)C)NC(=O)[C@H](Cc1c[nH]c2ccccc12)NC(=O)[C@H](Cc1c[nH]c2ccccc12)NC(=O)[C@H](CSCCC[P+](C)(C)C)NC(=O)[C@H](CSCC[P+](C)(C)C)NC(=O)CCc1ccc2n1[B-](F)(F)[N+]1=C(C)C=C(C)C1=C2)C(=O)N[C@@H](CSCCC[P+](C)(C)C)C(=O)N[C@@H](Cc1c[nH]c2ccccc12)C(N)=O.O=C([O-])C(F)(F)F.O=C([O-])C(F)(F)F.O=C([O-])C(F)(F)F.O=C([O-])C(F)(F)F ({BODIPY(FL)}-C(CH2CH2P(+)Me3)C(Propyl(3-PMe3+))WWC(CH2CH2P(+)Me3)WIC(Propyl(3-PMe3+))W-NH2),Active,Not Active,Active,
CC1=CC(C)=[N+]2C1=Cc1ccc(CCC(=O)N[C@@H](CSCC[P+](C)(C)C)C(=O)N[C@@H](Cc3ccccc3)C(=O)N[C@@H](Cc3ccccc3)C(=O)N[C@@H](CSCC[P+](C)(C)C)C(=O)N[C@@H](Cc3ccccc3)C(=O)N[C@@H](Cc3ccccc3)C(=O)N[C@@H](CSCC[P+](C)(C)C)C(=O)N[C@@H](Cc3ccccc3)C(=O)N[C@@H](Cc3ccccc3)C(=O)N[C@@H](CSCC[P+](C)(C)C)C(N)=O)n1[B-]2(F)F.O=C([O-])C(F)(F)F.O=C([O-])C(F)(F)F.O=C([O-])C(F)(F)F.O=C([O-])C(F)(F)F ({BODIPY(FL)}-C(CH2CH2P(+)Me3)FFC(CH2CH2P(+)Me3)FFC(CH2CH2P(+)Me3)FFC(CH2CH2P(+)Me3)-NH2),,Active,,Drug uptake [5]: Active
CC[C@H](C)[C@H](NC(=O)[C@H](Cc1c[nH]c2ccccc12)NC(=O)[C@H](CSCCC[P+](C)(C)C)NC(=O)[C@H](Cc1c[nH]c2ccccc12)NC(=O)[C@H](Cc1c[nH]c2ccccc12)NC(=O)[C@H](CSCCC[P+](C)(C)C)NC(=O)[C@H](CSCCC[P+](C)(C)C)NC(=O)CCC1=[N+]2C(=Cc3c(C)cc(C)n3[B-]2(F)F)C=C1)C(=O)N[C@@H](CSCCC[P+](C)(C)C)C(=O)N[C@@H](Cc1c[nH]c2ccccc12)C(N)=O.O=C([O-])C(F)(F)F.O=C([O-])C(F)(F)F.O=C([O-])C(F)(F)F.O=C([O-])C(F)(F)F ({BODIPY(FL)}-C(Propyl(3-PMe3+))C(Propyl(3-PMe3+))WWC(Propyl(3-PMe3+))WIC(Propyl(3-PMe3+))W-NH2),Active,Not Active,Active,
CC1=CC(C)=[N+]2C1=Cc1ccc(CCC(=O)N[C@@H](CSCCC[P+](C)(C)C)C(=O)N[C@@H](Cc3ccccc3)C(=O)N[C@@H](Cc3ccccc3)C(=O)N[C@@H](CSCCC[P+](C)(C)C)C(=O)N[C@@H](Cc3ccccc3)C(=O)N[C@@H](Cc3ccccc3)C(=O)N[C@@H](CSCCC[P+](C)(C)C)C(=O)N[C@@H](Cc3ccccc3)C(=O)N[C@@H](Cc3ccccc3)C(=O)N[C@@H](CSCCC[P+](C)(C)C)C(N)=O)n1[B-]2(F)F.O=C([O-])C(F)(F)F.O=C([O-])C(F)(F)F.O=C([O-])C(F)(F)F.O=C([O-])C(F)(F)F ({BODIPY(FL)}-C(Propyl(3-PMe3+))FFC(Propyl(3-PMe3+))FFC(Propyl(3-PMe3+))FFC(Propyl(3-PMe3+))-NH2),,Active,Active,
H-KRWWKWIRW-NH2,,,,"viability at 24 h, 256 µM [6]: 2%; hemolysis at 1 h, 512 µM [7]: 14.3%; viability at 24 h, 512 µM [8]: 0%; MIC [9]: 1.5 µM"
